The source made the active and inactive calls. The rule behind the calls is not given here.
Legend:
[1] = system: MCF7; assay: Induction of cell cycle arrest in human MCF7 cells assessed as accumulation in G2/M phase at 5 nM incubated for 24 hrs by PI staining based flow cytometry analysis (reference value: 16.81 %); assay type: functional
[2] = system: HUVEC; assay: Antimigratory activity against human HUVEC assessed as cell migration rate at 0.5 uM incubated for 24 hrs by wound healing assay (reference value: 100 %); assay type: functional
[3] = system: MCF7; assay: Induction of cell cycle arrest in human MCF7 cells assessed as accumulation in G2/M phase at 10 nM incubated for 24 hrs by PI staining based flow cytometry analysis (reference value: 16.81 %); assay type: functional
[4] = system: MCF7; assay: Induction of cell cycle arrest in human MCF7 cells assessed as accumulation in S phase at 10 nM incubated for 24 hrs by PI staining based flow cytometry analysis (reference value: 19.50 %); assay type: functional
[5] = system: HUVEC; assay: Antiinvasive activity against human HUVEC incubated for 24 hrs by crystal violet staining based inverted fluorescence microscopic transwell assay; assay type: functional, cell-based; settings: dose 0.05-1 µM
How it was run: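 Transwell inserts pre-coated with Matrigel (5 h, 37 °C). Cells in serum-free medium with 0, 0.05, 0.1, 0.5 or 1 μM compound were added to the upper well at 5 × 10⁵ cells/mL; the lower chamber held ECM with 10% FBS. After 24 h at 37 °C, invaded cells were methanol-fixed, stained with 0.1% crystal violet and counted in three random fields. Mean ± SD, three independent experiments.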

[6] = system: MCF7; assay: Induction of cell cycle arrest in human MCF7 cells assessed as reduction in CyclinB1 expression incubated for 24 hrs by Western blot analysis; assay type: functional, cell-based; settings: dose 10-100 nM
How it was run: (§1)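 MCF-7 cells treated 24 h with 0, 10, 50 or 100 nM compound and lysed in RIPA buffer. Equal protein loads separated by 8–12% SDS-PAGE, transferred to nitrocellulose and blocked with 5% milk. Probed overnight at 4 °C with primary antibodies to Cdc25c, Cdc2 and Cyclin B1, then HRP secondary, with ECL detection. Densitometry averaged from two independent experiments.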

[7] = system: HUVEC; assay: Antimigratory activity against human HUVEC assessed as cell migration rate at 0.5 uM incubated for 12 hrs by wound healing assay (reference value: 68.5 %); assay type: functional
[8] = system: HUVEC; assay: Antivascular activity against HUVEC assessed as reduction in tube formation incubated for 6 hrs by matrigel based inverted fluorescence microscopic analysis; assay type: functional, cell-based; settings: Homo sapiens, dose 0.1-1 µM
How it was run: (§2)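 Matrigel polymerized 30 min at 37 °C. HUVECs in ECM medium with 20% FBS seeded at 5 × 10⁴/well with compound at 0, 0.1, 0.5 or 1 μM. After 6 h, tubule formation was photographed under an inverted microscope (×100).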

[9] = system: A549; assay: Antiproliferative activity against human A549 cells assessed as reduction in cell growth incubated for 72 hrs by MTT assay; assay type: functional, cell-based; settings: A549, 72 h
How it was run: (§3)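 Log-phase cells seeded at 5 × 10³/well and grown 24 h, then exposed to graded compound concentrations for 72 h. MTT (5 mg/mL) added for 4 h; formazan dissolved in DMSO and absorbance read at 490 nm. IC50 calculated from growth inhibition; means ± SD of triplicate experiments.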

[10] = system: HUVEC; assay: Upregulation of TIMP-1 protein expression in HUVEC at 0.05 to 1 uM incubated for 24 hrs by Western blot analysis; assay type: functional; settings: Homo sapiens, dose 0.05-1 µM
How it was run: (§4)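 HUVECs exposed to various compound concentrations for 24 h. MMP-9 and TIMP-1 measured by western blot: RIPA lysates, equal protein loads on 8–12% SDS-PAGE, nitrocellulose transfer, primary antibodies overnight at 4 °C, HRP secondary, ECL detection.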

[11] = system: HUVEC; assay: Antivascular activity against HUVEC assessed as reduction in tube formation at 0.1 microM incubated for 6 hrs by matrigel based inverted fluorescence microscopic analysis; assay type: functional, cell-based; settings: Homo sapiens; how it was run: as §2
[12] = system: HUVEC; assay: Antimigratory activity against human HUVEC assessed as cell migration rate at 1 uM incubated for 12 hrs by wound healing assay (reference value: 68.5 %); assay type: functional
[13] = system: MCF7; assay: Disruption of microtubule organization in human MCF7 cells assessed as microtubules spindle shrinkage around the centre of the cell at 100 nM incubated for 6 hrs by immunofluorescence based laser scanning confocal microscopic analysis; assay type: functional
How it was run: (§5)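 MCF-7 cells (3 × 10⁴) grown 24 h in confocal dishes, then treated 6 h with compound. Fixed in prewarmed 4% paraformaldehyde, permeabilized with 0.5% Triton X-100, blocked with 10% goat serum. Stained with mouse anti-tubulin (4 °C overnight), Alexa Fluor 488 secondary, and DAPI. Imaged by laser scanning confocal microscopy.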

[14] = system: MCF7; assay: Reduction in VEGF-A expression in human MCF7 cells at 50 to 100 nM incubated for 24 hrs by Western blot analysis; assay type: functional, cell-based; settings: dose 50-100 nM
How it was run: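 MCF-7 cells treated with compound at various concentrations for 24 h. VEGF-A protein assessed by western blot (RIPA lysis, SDS-PAGE, nitrocellulose transfer, ECL detection) with quantitative densitometry. Mean ± SD, three independent experiments.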

[15] = system: HeLa; assay: Antiproliferative activity against human HeLa cells assessed as reduction in cell growth incubated for 72 hrs by MTT assay; assay type: functional, cell-based; how it was run: as §3
[16] = system: MCF7; assay: Disruption of microtubule organization in human MCF7 cells assessed as microtubules shrinkage around the nucleus at 10 nM incubated for 6 hrs by immunofluorescence based laser scanning confocal microscopic analysis; assay type: functional, cell-based; how it was run: as §5
[17] = system: HUVEC; assay: Antivascular activity against HUVEC assessed as reduction in tube formation at 1 microM incubated for 6 hrs by matrigel based inverted fluorescence microscopic analysis; assay type: functional; settings: Homo sapiens; how it was run: as §2
[18] = system: MCF7; assay: Induction of apoptosis in human MCF7 cells; assay type: functional, cell-based
[19] = system: MCF7; assay: Induction of cell cycle arrest in human MCF7 cells assessed as accumulation in G1 phase at 10 nM incubated for 24 hrs by PI staining based flow cytometry analysis (reference value: 63.70 %); assay type: functional
[20] = system: HCT-116; assay: Antiproliferative activity against human HCT-116 cells assessed as reduction in cell growth incubated for 72 hrs by MTT assay; assay type: functional, cell-based; settings: HCT-116, 72 h; how it was run: as §3
[21] = system: HUVEC; assay: Antimigratory activity against human HUVEC assessed as cell migration rate at 0.1 uM incubated for 12 hrs by wound healing assay (reference value: 68.5 %); assay type: functional
[22] = system: MCF7; assay: Antiproliferative activity against human MCF7 cells assessed as reduction in cell growth incubated for 72 hrs by MTT assay; assay type: functional, cell-based; settings: MCF7, 72 h; how it was run: as §3
[23] = (§6) Inhibition of pig brain tubulin polymerization by spectrophotometric method; assay type: tissue-based, Sus scrofa
How it was run: (§7)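 Pig brain tubulin, purified by three assembly/disassembly cycles and phosphocellulose chromatography, mixed with compound at various concentrations. Buffer: PEM (100 mM PIPES, 1 mM MgCl₂, 1 mM EGTA) with 1 mM GTP and 5% glycerol. Polymerization followed at 37 °C by light scattering at 340 nm; plateau absorbance used for calculation.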

[24] = species on record: Sus scrofa; assay: as §6; assay type: tissue-based; how it was run: as §7
[25] = system: MCF7; assay: Induction of cell cycle arrest in human MCF7 cells assessed as accumulation in S phase at 5 nM incubated for 24 hrs by PI staining based flow cytometry analysis (reference value: 19.50 %); assay type: functional
[26] = system: HUVEC; assay: Antivascular activity against HUVEC assessed as disruption of vascular structure incubated for 6 hrs by matrigel based inverted fluorescence microscopic analysis; assay type: functional, cell-based; settings: Homo sapiens, dose 0.1-1 µM
How it was run: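 Capillary-like networks were formed by HUVECs on Matrigel over 6 h, then exposed to vehicle or compound (0.1, 0.5, 1 μM) in serum-free DMEM for 6 h and photographed. Remaining tubes were counted; disruption = [1 − (tubes treated/tubes vehicle)] × 100%.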

[27] = system: HUVEC; assay: Downregulation of MMP-9 protein expression in HUVEC at 0.05 to 1 uM incubated for 24 hrs by Western blot analysis; assay type: functional; settings: Homo sapiens, dose 0.05-1 µM; how it was run: as §4
[28] = system: WI-38; assay: Cytotoxicity against human WI-38 cells assessed as reduction in cell growth incubated for 72 hrs by MTT assay; assay type: cell-based; settings: WI-38, 72 h; how it was run: as §3
[29] = system: MCF7; assay: Induction of cell cycle arrest in human MCF7 cells assessed as reduction in Cdc25c expression incubated for 24 hrs by Western blot analysis; assay type: functional, cell-based; settings: dose 10-100 nM; how it was run: as §1
[30] = system: HepG2; assay: Antiproliferative activity against human HepG2 cells assessed as reduction in cell growth incubated for 72 hrs by MTT assay; assay type: functional, cell-based; settings: HepG2, 72 h; how it was run: as §3
[31] = system: MCF7; assay: Induction of cell cycle arrest in human MCF7 cells assessed as reduction in Cdc2 expression incubated for 24 hrs by Western blot analysis; assay type: functional, cell-based; settings: dose 10-100 nM; how it was run: as §1
[32] = system: HUVEC; assay: Antimigratory activity against human HUVEC assessed as cell migration rate at 0.1 uM incubated for 24 hrs by wound healing assay (reference value: 100 %); assay type: functional
[33] = system: HUVEC; assay: Antimigratory activity against human HUVEC assessed as cell migration rate at 1 uM incubated for 24 hrs by wound healing assay (reference value: 100 %); assay type: functional
[34] = system: HUVEC; assay: Cytotoxicity against HUVEC cells assessed as reduction in cell growth incubated for 72 hrs by MTT assay; assay type: cell-based; settings: Homo sapiens; how it was run: as §3
[35] = system: MCF7; assay: Disruption of microtubule organization in human MCF7 cells assessed as breakage and abnormal spindle formation incubated for 6 hrs by immunofluorescence based laser scanning confocal microscopic analysis; assay type: functional, cell-based; settings: dose 10-100 nM; how it was run: as §5
[36] = system: MCF7; assay: Induction of cell cycle arrest in human MCF7 cells assessed as accumulation in G1 phase at 5 nM incubated for 24 hrs by PI staining based flow cytometry analysis (reference value: 63.70 %); assay type: functional

What does the source list for `COc1ccc2c(N(C)c3cc(OC)c(OC)c(OC)c3)n[nH]c2n1`?
Activity [1]: 63.5%; Activity [2]: 26.6%; Activity [3]: 80.73%; Activity [4]: 10.11%; Activity [5]: Dose-dependent effect; Activity [6]: Dose-dependent effect; Activity [7]: 11.3%; Activity [8]: Dose-dependent effect; IC50 [9]: 6 µM; Activity [10]: Active; Activity [11]: Active; Activity [12]: 10.9%; Activity [13]: Active; inhibition [14]: Active; IC50 [15]: 0.21 µM; Activity [16]: Active; inhibition at 1 µM [17]: 100%; Activity [18]: inactive; Activity [19]: 9.16%; IC50 [20]: 0.26 µM; Activity [21]: 12.4%; IC50 [22]: 0.067 µM; IC50 [23]: 14 µM; inhibition [24]: Dose-dependent effect; Activity [25]: 10.02%; Activity [26]: Dose-dependent effect; inhibition [27]: Active; IC50 [28]: 23.4 µM; Activity [29]: Dose-dependent effect; IC50 [30]: 4.79 µM; Activity [31]: Dose-dependent effect; Activity [32]: 26.4%; Activity [33]: 22.4%; IC50 [34]: 23.5 µM; Activity [35]: Dose-dependent effect; Activity [36]: 26.47%

— ChEMBL document CHEMBL4680339, “Synthesis and bioevaluation of N-(3,4,5-trimethoxyphenyl)-1H-pyrazolo[3,4-b]pyridin-3-amines as tubulin polymerization inhibitors with anti-angiogenic effects” (Bioorg Med Chem, 2021)
